Experimental data from different studies.
Each line is one published result; the experiments were not run side by side.
Target: MAP kinase-activated protein kinase 2 (MAPKAPK2, Homo sapiens, UniProt P49137)

Structure (SMILES) | effect on | mode | method | tested at | measurement | result
COc1ccc2oc(-c3ccc4nc(N)oc4c3)c/c(=N\c3ccccc3NC(=O)CCN)c2c1 | binding |  |  | 1 µM | remaining binding | 103%
COc1ccc2[nH]c3c4[nH]c5ccc(OC)cc5c4c4c(c3c2c1)C(=O)NC4=O | binding |  |  | 1 µM | remaining binding | 100%
CCCCC(=O)Nc1ccc(-c2ccc3ncn(CCC)c(=O)c3c2)cn1 | binding |  | competition with immobilised ligand | 0.5 µM | remaining binding | 100%
C=CC(=O)N1CCC([C@@H]2CCNc3c(C(N)=O)c(-c4ccc(Oc5ccccc5)cc4)nn32)CC1 | enzyme activity | inhibitor |  | 1 µM | inhibition | 29%
CN1CCN(C(=O)c2ccc(NC(=O)Nc3ccc(N(C)c4ccnc(Nc5ccc(CS(C)(=O)=O)cc5)n4)cc3)cc2)CC1 | binding |  |  | 1 µM | remaining binding | 100%
C1=C/COCc2cc(ccc2OCCN2CCCC2)Nc2nccc(n2)-c2cccc(c2)COC/1 | binding |  |  | 0.1 µM | remaining binding | 100%
C=CC(=O)N1CCC[C@@H](n2nc(-c3ccc(Oc4ccccc4)cc3)c3c(N)ncnc32)C1 | enzyme activity | inhibitor |  | 1 µM | inhibition | 0%
C#Cc1cnc(Nc2ccnc(CO)c2)nc1Nc1ccccc1S(C)(=O)=NC#N (stereo not drawn) | cell-free assay |  |  | 1 µM | remaining signal | 100%
N#Cc1ccc(NC(=O)Nc2ccccc2)cc1 | cell-free assay |  | competition with immobilised ligand | 25 µM | remaining binding | 65%
